Source: PMC6176901 (ChemMedChem, 2018)

Columns and labels:
[1] = system: A549 (human lung adenocarcinoma); assay: Cytotoxic MTS assay, A549; assay type: cell-based; conditions: A549, 72 h, read-out: Cytotoxic activity IC50, A549
Summary of the method: (§1)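 Human lines grown in DMEM/RPMI 1640 with 10% fetal calf serum; CEM-DNR and K562-TAX sublines selected in rising daunorubicin or paclitaxel. Seeded at 25000–35000 cells/mL in 384-well plates; DMSO solutions added at time zero; 72 h at 37 °C, 5% CO2. MTS added for 1–4 h; OD at 490 nm. Survival versus control wells; IC50 from dose-response curves. Technical duplicates, ≥3 biological replicates.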

[2] = system: CCRF-CEM (T-lymphoblastic leukemia); assay: Cytotoxic MTS assay, CCRF-CEM; assay type: cell-based; conditions: Homo sapiens, 72 h, read-out: Cytotoxic activity IC50, CCRF-CEM
Summary of the method: as §1

[3] = system: CEM-DNR (T-lymphoblastic leukemia, daunorubicin resistant); assay: Cytotoxic MTS assay, CEM-DNR; assay type: cell-based; conditions: Homo sapiens, 72 h, read-out: Cytotoxic activity IC50, CEM-DNR
Summary of the method: as §1

[4] = system: K562 (acute myeloid leukemia); assay: Cytotoxic MTS assay, K562; assay type: cell-based
Summary of the method: as §1

[5] = system: K562-TAX (acute myeloid leukemia, overexpressing the P-glycoprotein); assay: Cytotoxic MTS assay, K562-TAX; assay type: cell-based; conditions: 72 h, read-out: Cytotoxic activity IC50, K562-TAX
Summary of the method: as §1

[6] = system: U2OS (Human Bone Osteosarcoma Epithelial Cells); assay: Cytotoxic MTS assay, U2OS; assay type: cell-based; conditions: 72 h, read-out: Cytotoxic activity IC50, U2OS
Summary of the method: as §1

[7] = Cytotoxic MTS assay, BJ; assay type: cell-based; conditions: human, BJ cells (non-malignant fibroblasts)
Summary of the method: as §1

[8] = Cytotoxic MTS assay, MRC-5; assay type: cell-based; conditions: human, MRC-5 cells (non-malignant lung fibroblasts)
Summary of the method: as §1

[9] = system: cancer and non-malignant cell lines; assay: Cytotoxic MTS assay, statements over several cell lines; assay type: cell-based; conditions: read-out: cytotoxicity, range over sensitive lines
Summary of the method: as §1

[10] = molecular target: hERManI; conditions: read-out: Ki for hERManI (in AspMan column); cited from earlier work
[11] = cited from earlier work
[12] = system: GMII (human Golgi α-mannosidase II); conditions: ref 9a, cited from earlier work
[13] = molecular target: LMan (human lysosomal α-mannosidase); conditions: read-out: LMan IC50 (in LManII column); ref 9a; cited from earlier work

| SMILES | IC50 [1] | IC50 [2] | IC50 [3] | IC50 ([4]; Homo sapiens, K562, 72 h, read-out: Cytotoxic activity IC50, K562) | K562 inhibition, in words ([4]; non-resistant K562) | IC50 [5] | IC50 [6] | IC50 at 72 h [7] | IC50 at 72 h [8] | IC50 [9] | Ki [10] | pKa ligand, Water pH=7, calculated by Sladek et al. [11] | Selectivity index, LMan/GMII [12] | IC50 ([12]; read-out: GMII IC50 (in GMIIb column)) | IC50 [13] |
| --- | --- | --- | --- | --- | --- | --- | --- | --- | --- | --- | --- | --- | --- | --- | --- |
| O[C@H]1[C@H]2[C@H](O)CCCN2C[C@H]1O [Compound 1, (1S,2R,8R,8aR)-trihydroxy-indolizidine] | > 200 µM | 113 ± 12 µM | 132 ± 20 µM | > 200 µM | did not inhibit | 137 ± 13 µM | > 200 µM | > 200 µM | > 200 µM | 110 to 140 µM | > 10000 µM | 7.8 | – | – | – |
| OC[C@@H](O)[C@@H]1[C@H](O)[C@H](O)CN1Cc1ccccc1 [Compound 25] | – | – | – | – | – | – | – | – | – | – | – | – | 2 | – | – |
| OC[C@@H](O)[C@H]1NC[C@@H](O)[C@H]1O [Compound 24, 1,4-dideoxy-1,4-imino-D-mannitol] | – | – | – | – | – | – | – | – | – | – | – | 6.6 | – | 100 µM | 13 µM |
